# Experimental data as given in PubChem BioAssay AID1257 (The Scripps Research Institute Molecular Screening Center, 2008).
# This is one part of the list. Activity calls are given as the source filed them.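 Rule for the calls: active = mean inhibition of triplicate wells above the hit cutoff set in the primary screen (cut at about 17% in these data); inactive = the rest.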
# Biological target: Neuropeptide Y receptor type 2 (Homo sapiens) (UniProt P49146)
# Assay: NPY-Y2 receptor antagonists, retest of hits, confirmation, HEK293-CNG cells, membrane potential fluorescence, triplicate (AID 1257);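 note: 0% = DMSO with NPY challenge and 100% = BIIE0246 high control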
# Conditions: HEK293 NPY-Y2 CNG channel, at 2.8 µM, stronger effect = higher value
# Summary of the method: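 assay system = NPY-Y2 HEK293-CNG cells | times = NPY exposure 60 min at room temperature | technique = voltage-sensitive dye fluorescence | read-out = 30-min to baseline fluorescence ratio, control-normalized | control set = high BIIE0246, low DMSO | repeats = three replicates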
# Chain of Neuropeptide Y receptor type 2 (Homo sapiens) (P49146 whole entry, looked up): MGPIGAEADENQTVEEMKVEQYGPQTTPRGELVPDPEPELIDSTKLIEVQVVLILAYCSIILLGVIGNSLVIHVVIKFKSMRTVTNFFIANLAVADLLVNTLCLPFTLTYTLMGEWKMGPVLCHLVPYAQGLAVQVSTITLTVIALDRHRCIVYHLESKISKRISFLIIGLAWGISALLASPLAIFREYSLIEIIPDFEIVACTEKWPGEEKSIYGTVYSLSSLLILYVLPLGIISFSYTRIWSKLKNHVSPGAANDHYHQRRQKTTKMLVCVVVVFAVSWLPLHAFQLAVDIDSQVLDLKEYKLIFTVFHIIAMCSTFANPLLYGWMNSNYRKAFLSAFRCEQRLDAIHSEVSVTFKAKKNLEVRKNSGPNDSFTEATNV
smiles,measurement,value
O=C(COC(=O)c1ccccc1)Nc1ccc(Cl)cc1C(=O)c1ccccc1,inhibition,15.9% (inactive)
